Experimental data: PMC2810129 (Journal of medicinal chemistry, 2009)
Read-outs that look alike come from different tables or passages of the source.

What was measured:
[1] = tested on: J774 murine monocyte-like macrophage line (subclone G8); test: Toxicity assay; assay type: cell-based
PfKASIII [2] = target: T1, PfKASIII (Plasmodium falciparum, UniProt O77078); test: PfKASIII inhibitor screen; assay type: biochemical
P. falciparum parasites = test: In vitro malaria growth inhibition assay, strain not specified or both strains; assay type: cell-based, Plasmodium falciparum; conditions: drug resistant and sensitive parasites
How it was run: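 P. falciparum D6 (chloroquine-sensitive, Sierra Leone I) and W2 (chloroquine-resistant, Indochina I) clones were cultured under 90% N2/5% O2/5% CO2 with 10% human serum and 6% haematocrit A+ red cells. Cultures at 3% parasitaemia with ≥70% rings were put on predosed plates for 24 h. [3H]-hypoxanthine was then added for 18 h, and cells were harvested and counted. IC50 was taken from a four-parameter nonlinear regression.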

PfKASIII [3] = target: T1, PfKASIII; conditions: read-out: PfKASIII IC50; cited from earlier work
bacterial KAS enzymes = conditions: cited from earlier work

| SMILES | toxicity against the mammalian cell line (in words) [1] | PfKASIII inhibition (in words) (PfKASIII [2]) | also measured |
| --- | --- | --- | --- |
| c1ccc(SSc2ccccc2)cc1 [Compound 1d] | little toxicity | – | – |
| O=S(=O)(Nc1cccc(Cl)c1)c1ccccc1 [Compound 2b] | significant toxicity | – | – |
| COc1ncnc(NS(=O)(=O)c2ccc(N)cc2)c1OC [Compound 2c] | – | failed to inhibit PfKASIII at the highest concentration tested | IC50 (PfKASIII [2]): > 1000 µM; antimalarial activity / parasite growth inhibition (in words) (P. falciparum parasites): robust antimalarial activity |
| C/C=C/CCCCCCCC(=O)NS(=O)(=O)c1ccc(N)cc1 [Compound 2e] | – | failed to inhibit PfKASIII at the highest concentration tested | IC50 (PfKASIII [2]): > 1000 µM |
| O=[N+]([O-])c1c(Cl)sc(Cl)c1S(=O)(=O)Nc1ccc(C(F)(F)F)cc1 [Compound 2g] | – | – | antimalarial activity / parasite growth inhibition (in words) (P. falciparum parasites): modest activity |
| Cc1ccc(S(=O)(=O)c2cc(O)c3ccccc3c2O)cc1 [Compound 3a] | little toxicity | – | – |
| NC1CCC(S(=O)(=O)c2cc(O)c3ccccc3c2O)CC1 (stereo not drawn) [Compound 3b] | little toxicity | – | – |
| Nc1ccc(S(=O)(=O)c2cc(O)c3ccccc3c2O)c(Cl)c1 [Compound 3c] | – | the most potent compound within the class of sulfonyls | – |
| CC(C)c1ccc(S(=O)(=O)c2ccc(C(C)C)cc2)cc1 [Compound 3g] | significant toxicity | – | – |
| Cc1ccc(S/C=C/S(=O)(=O)Cc2ccccc2)cc1 [Compound 3n] | significant toxicity | – | – |
| CCCCS(=O)(=O)CCOC(=O)c1ccc([N+](=O)[O-])cc1 [Compound 3r] | significant toxicity | potent inhibitors of PfKASIII | antimalarial activity / parasite growth inhibition (in words) (P. falciparum parasites): fail to inhibit parasite growth |
| C=C/C(C)=C/[C@@]1(C)SC(=O)C(C)=C1O [Thiolactomycin] | – | – | IC50 (PfKASIII [3]): > 330 µM; in vivo IC50, bacterial KAS enzymes (bacterial KAS enzymes): 75 µM |
